rRNA inh HTS: inhibits bacterial ribosomal RNA function over humanized ribosomes; E. coli WT GFP vs humanized-ribosome RFP mutants, fluorescence, 24 h; stronger effect = lower value; DMSO median 0, no signal -100; GFP signal change (wild-type ribosome), % (no concentration beside the values); 350,000 tested, 1.6% active;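 active = significant combined selectivity score with lowered wild-type GFP, culture density cut under 30%, mutant RFP and density less affected; inactive = any of these conditions unmet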
ERAP1 inh: blocks human ERAP1 aminopeptidase activity. Q9NZ08. recombinant ERAP1, Leu-AMC fluorescence, 60 min. inhibition, % at 10.7 µM. 340,000 tested, 0.15% active;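 active = mean replicate inhibition of at least 30%, or all replicates individually reaching that 30% level; inactive = mean below 30% and not every replicate reaching it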;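 note: 0% = neutral control wells and 100% = L-leucinethiol positive control wells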
FGF22 binding: binders of recombinant human FGF22 by thermal shift | Q9HCT0 | SYPRO orange fluorescence; percent of sucrose octasulfate shift, DMSO zero | activity (Tm shift, normalised), % at 9.99 µM | 340,000 tested, 1.5% active;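 active = mean Tm shift, scaled 0 neutral to 100 positive control, at about 1.3% or above, every replicate too, limit read from the data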
Target sequence (Q9HCT0 whole entry, looked up): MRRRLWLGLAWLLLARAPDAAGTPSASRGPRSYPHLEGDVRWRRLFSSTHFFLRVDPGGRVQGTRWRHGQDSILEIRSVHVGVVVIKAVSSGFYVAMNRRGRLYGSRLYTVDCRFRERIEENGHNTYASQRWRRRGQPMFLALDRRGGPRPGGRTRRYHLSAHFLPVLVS
HIV Env fusion: inhibitors of HIV Env-mediated cell fusion; HeLa-JRFL Env/CEM21 cell fusion, luciferase; inhibition, % at 12.3 µM; 360,000 tested, 1.1% active;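 active = mean replicate inhibition score of at least 50 and every replicate individually at or above 50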;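 note: 0% = plate neutral controls and 100% = maraviroc near 300 nM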
Cneo AK release: causes C. neoformans cell lysis | adenylate kinase release luminescence, 4 h; normalised: neutral wells 0, clomiphene wells 100 | lysis activity, % at 15 µM | 360,000 tested, 0.2% active;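 active = mean lysis activity across replicates of at least 80%, whatever share of replicates individually reach that level; inactive = mean lysis activity below 80%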
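Material – Cryptococcus neoformans yeast cells · Quantity – 5 × 10^6 yeast cells/mL · Buffer or medium – YPD medium · Compound – single dose · Timing – 4 h static compound exposure, 37 °C, read 1 h post-reagent · Signal – adenylate kinase release luminescence · Read-out basis – lysis from increased AK signal · Benchmarks – Clomiphene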
PGC1a acetyl inh: modulators of PGC1a acetylation; AID 651687; U2OS PGC1a acetylation, AlphaScreen anti-acetyl-lysine; with virally co-expressed GCN5 acetyltransferase; inhibition, % at 15.6 µM; 350,000 tested, 0.17% active;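 active = every replicate shows inhibition of at least 40%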;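 note: 0% = neutral control wells and 100% = positive control wells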
An asterisk follows results filed as active; ? = inconclusive; / = no result shown; ! = a repeat was not active; [ ] = dose if it differs, or a comment. Most compounds without a hit are left out; they make up all but 3.5% or so of the library.

SMILES | rRNA inh HTS | ERAP1 inh | FGF22 binding | HIV Env fusion | Cneo AK release | PGC1a acetyl inh
CN(CCOCCOc1ccc(Cl)cc1Br)Cc1ccccc1 | -37* | 10 | 0 | 42 | / | -2
Cc1ccc(OCc2n[nH]c(=S)n2-c2ccccc2)cc1C | -23 | 10 | 0 | 0 | / | 4
CCC(NC(=O)c1ccccc1O)c1ccccc1 (stereo unspecified) | / | / | / | -25 | -2 | -9
CC(C)CCNC(=O)c1ccc2c(c1)ncn2C1CCCC1 | -14 | -2 | 45* | 7 | / | -15
O=C(C[C@@H]1C=C[C@H](NC(=O)c2ccccc2)[C@H](CO)O1)NCc1ccc(Oc2ccccc2)cc1 | -1 | 2 | 0 | 61*[16.7 µM] | 15 | -24
C[C@H]1CCCCO[C@@H](CN(C)C(=O)C2CCCCC2)[C@@H](C)CN([C@@H](C)CO)C(=O)c2cc(NC(=O)Cc3ccccc3)ccc2O1 | -2 | 2 | 1.9* | -40[16.7 µM] | 0 | 0
Cn1cnnc1SCC(=O)Nc1ccc2nc(SCc3ccccc3F)sc2c1 | -23* | -5 | 0 | / | -5 | -12
COc1ccc(C2(O)CN(c3ccc(C)cc3)C3=[N+]2CCCC3)cc1 (stereo unspecified) | -19 | 4 | 43* | -2 | / | 5
N/C(Cc1ccc(Cl)cc1Cl)=N\OC(=O)c1ccccc1 | -31* | 0 | 0 | -4 | / | -1
O=C(CC(C(=O)O)c1c(F)cccc1Cl)c1ccc(Cl)cc1 (stereo unspecified) | 0 | -7 | 0 | 13 | -2 | 2
CC(C)(C)N(Cc1ccccc1)C(=O)COC(=O)Cn1[nH]c(=O)c2ccccc2c1=O | -4 | 2 | 0 | 27 | 1 | -12
Cc1cc(C(=O)COC(=O)c2ccc(Br)o2)c(C)n1C | -23* | 1 | 0 | -49 | -1 | -3
O=C(Nc1nccc(-c2cccs2)n1)c1cccs1 | / | / | / | / | / | 2
CC(=O)c1ccc(NC(=O)CNC2CCCCC2)cc1 | 6 | 2 | 0 | 2 | 0 | -1
C[C@@H]1CCCCO[C@@H](CN(C)C(=O)Nc2ccccc2)[C@H](C)CN([C@H](C)CO)C(=O)c2cc(NC(=O)CCC(F)(F)F)ccc2O1 | -1 | 2 | 0 | 66*[16.7 µM] | 2 | -8
Cc1ccc(C(=O)N/C(=C/c2ccccc2)C(=O)NC(Cc2ccccc2)C(=O)O)cc1 (stereo unspecified) | / | / | / | -14 | / | /
CCNc1sc(S(C)(=O)=O)nc1S(=O)(=O)c1ccc(Cl)cc1 | 7 | -3 | 43* | 16 | / | 3
CCn1ncc(-c2cc(C(=O)O)no2)c1C | 14 | 0 | 43* | 12 | / | /
Clc1ccccc1Cn1nnc(-c2ccccc2)n1 | -6 | 1 | 42 | -2 | / | 5
Cc1noc(C)c1NC(=O)N(C)C[C@@H]1Oc2ccc(NC(=O)C3CC3)cc2CC(=O)N([C@H](C)CO)C[C@@H]1C | 4 | 1 | 0 | -8[16.7 µM] | 107* | 10
CCOC(=O)C1CCN(C(=O)c2ccc(Cl)c(Cl)c2)CC1 | / | / | / | / | 0 | 7
CCOCCCNc1c2c(nc3cc(-c4ccc(F)cc4)nn13)CCC2 | 11 | 1 | 43* | -1 | / | /
COc1ccc(CN2CC3(CN(C(C)=O)C3)c3c(n(C)c4cc(OC)ccc34)[C@@H]2CO)cc1 | -1 | -1 | 0 | / | / | 3
C=CCn1c(SCC(N)=O)nc2nc3c(cc2c1=O)COC(C)(C)C3 | 4 | -4 | 0 | 45 | 0 | 4
O=C(C[C@@H]1C=C[C@@H](NC(=O)c2cccc(F)c2)[C@H](CO)O1)NCCN1CCCC1 | 2 | 2 | -1 | -1[16.7 µM] | 95* | -3
SMILES | rRNA inh HTS | ERAP1 inh | FGF22 binding | HIV Env fusion | Cneo AK release | PGC1a acetyl inh
COc1ccc(CC2(CO)COc3ccccc3C2=O)cc1 (stereo unspecified) | -28* | 0 | 0 | 18 | / | /
CC(Nc1ncnc2ccccc12)c1ccccc1 (stereo unspecified) | -30* | 0 | 0 | 6 | -2 | /
CC[C@@]1(C(=O)OC)N[C@H](CN(C)S(=O)(=O)c2ccccc2)[C@@H]2C(=O)N(Cc3ccccc3)C(=O)[C@@H]21 | 2 | 1 | 0 | ? | 0 | /
O=C(Nc1nc2c(s1)CCCC2)c1ccc2ncsc2c1 | -41 | 1 | 1.7* | -232 | -4 | -11
CC=Cc1ccc2n(c1=O)C[C@H]1[C@H](CO)[C@@H](C(=O)NCc3ccccc3)[C@@H]2N1CC (mixture of isomers) | 1 | -2 | 1.4* | / | -2 | 3
COc1ccc(OC)c(-c2csc(NC(=O)Cc3ccccc3F)n2)c1 | -20 | -2 | 0 | -4 | -5 | -5
CC(=O)c1ccc(NC(=O)c2ccc(CSc3ccccc3)o2)cc1 | -31* | -4 | 0 | 0 | / | /
O=C(O)c1cccnc1Sc1ccccc1Cl | 6 | -1 | 0 | -41 | -1 | 8
C=CCc1cc(OC)ccc1OCCN(C)Cc1ccccc1 | -30* | 5 | 0 | 11 | / | /
CN1/C(=C\C=C2/SC(=S)N(CC(=O)O)C2=O)C(C)(C)c2ccccc21 | 108 | 8 | 0 | 13 | / | /
COc1ccc(-c2ccc(C(=O)O)c(=O)[nH]2)cc1 | 7 | -11 | 44* | -12 | / | -7
COc1ccc(CNC(=O)N(C)C[C@@H]2OCc3ccccc3-c3c(n(C)c4ccccc34)C(=O)N([C@H](C)CO)C[C@@H]2C)cc1 | 1 | -4 | 0 | 85*[16.7 µM] | 59 | 9
